Measurements taken from the EternaBench riboswitch data.

Legend:
MS2 coat protein [1] = assay: apparent Kd, MS2 coat protein; higher = weaker binding; RNA-MaP array; tryptophan 2.4 mM where present
Procedure, shortened: (§1)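 Designs on Illumina sequencing-chip clusters, transcribed by stalled E. coli RNA polymerase, were exposed to SNAP-549-labelled MS2 coat protein in doubling steps from 0.7 or 1.5 nM up to 3 µM, without and then with constant ligand. The buffer held 100 mM Tris-HCl pH 7.5, 80 mM KCl, 4 mM MgCl2, BSA, DTT, yeast tRNA and Tween-20. Apparent Kd values are medians of filtered per-cluster binding-curve fits to green signal normalised to red-channel RNA signal and control-cluster median Fmax.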

MS2 coat protein [2] = assay: apparent Kd, MS2 coat protein; higher = weaker binding; RNA-MaP array; theophylline 2 mM where present
Procedure, shortened: as §1

[3] = designed as: OFF switch for tryptophan, no ligand
[4] = ligand present: tryptophan, designed as: OFF switch for tryptophan
[5] = designed as: ON switch for tryptophan, no ligand
[6] = ligand present: tryptophan, designed as: ON switch for tryptophan
[7] = designed as: ON switch for theophylline, no ligand
[8] = ligand present: theophylline, designed as: ON switch for theophylline
[9] = designed as: OFF switch for theophylline, no ligand
[10] = ligand present: theophylline, designed as: OFF switch for theophylline

UAAUCCGGUCCUCGAUAGGUGAUCCUCUAACGAGGACCGGUACGGCCGCCACUCGAUAACAUGAGGAUCACCCAUGUAAUAAUAA
apparent Kd (MS2 coat protein [1]; [3]): 44 nM | apparent Kd (MS2 coat protein [1]; [4]): 33.8 nM

UCUGCCGCGGCUCCGAUCCUCCUGUAGUUCCGAGGACCGGUACGGCCGCCACUCGUAGCACAUGAGGAUCACCCAUGUCUUGCGG
apparent Kd (MS2 coat protein [1]; [3]): 9.45 nM | apparent Kd (MS2 coat protein [1]; [4]): 11.2 nM

UCGUUUUAGUCGGCCGCCACUGUGAGCAUGGUUAACAUGAGGAUCACCCAUGUCCCGUACUAUAACAGGACCGGGACGUAGUUGC
apparent Kd (MS2 coat protein [1]; [5]): 93 nM | apparent Kd (MS2 coat protein [1]; [6]): 22.8 nM

UGUACCAUGUCGGCCGCCACUCAUGAUAAACAUGAGGAUCACCCAUGUGGCGUCAAAGACGCUAUGAGGACCGGGACAUGGUACU
apparent Kd (MS2 coat protein [1]; [5]): 13.2 nM | apparent Kd (MS2 coat protein [1]; [6]): 10.6 nM

AAGACCAGGAGGUGAUCCUAACUGGUCCAACGAGGACCGGUACGGCCGCCACUCGAAUAAACAUGAGGAUCACCCAUGUAAUAAU
apparent Kd (MS2 coat protein [1]; [5]): 98.1 nM | apparent Kd (MS2 coat protein [1]; [6]): 225 nM

CCUCAUGAACAUGAGGAUCACCCAUGUACACGAGGACCGGUACGGCCGCCACUCGAAUAAGCUAAAUAUAAAUAAUAAUAAUAGC
apparent Kd (MS2 coat protein [1]; [3]): 16.9 nM | apparent Kd (MS2 coat protein [1]; [4]): 37.6 nM

GGUUACUCUACGGCCGCCACUGAUUAUUUAUAAUCCUGUACAUAAACAUGAGGAUCACCCAUGUACAGGACCGGGUAGUGUAACC
apparent Kd (MS2 coat protein [1]; [5]): 33.8 nM | apparent Kd (MS2 coat protein [1]; [6]): 29.4 nM

GAUAUAUAGGCGGCCGCCACUGAUUUUCAUAUAUAUAUAACAUGAGGAUCACCCAUGUAGAUAUACAGGACCGGGCCUAUAUAUU
apparent Kd (MS2 coat protein [1]; [5]): 14.5 nM | apparent Kd (MS2 coat protein [1]; [6]): 13.4 nM

AGCCGGAUUACGGCCGCCACUGUAGACGUGACGAAAGUCGCGUCAACAUGAGGAUCACCCAUGUACAGGACCGGGUGGUCGGGCG
apparent Kd (MS2 coat protein [1]; [5]): 161 nM | apparent Kd (MS2 coat protein [1]; [6]): 27.5 nM

GGCACAUAGUCGGCCGCCACUAGUGGGAAAUGGGAGAACAUGAGGAUCACCCAUGUAUUAUAGCCUAGGACCGGGACUAUGUGCC
apparent Kd (MS2 coat protein [1]; [3]): 74.8 nM | apparent Kd (MS2 coat protein [1]; [4]): 105 nM

UGUCAGCGAAAGUUGACAUGUCUUACCGGUCGAGGACCGGUACGGCCGCCACUCGAUCUCUCGCACAUGAGGAUCACCCAUGUCG
apparent Kd (MS2 coat protein [1]; [5]): 12.7 nM | apparent Kd (MS2 coat protein [1]; [6]): 11.2 nM

GGGUACAUCGCGGCCGCCACUUAUGUAAAUACAUGAGGAUCACCCAUGUCGAUGGAGACAUCGGAAAGGACCGGGUGAUGUACCG
apparent Kd (MS2 coat protein [1]; [5]): 198 nM | apparent Kd (MS2 coat protein [1]; [6]): 47.5 nM

GGAUGCGGCACGGCCGCCACUGCGGUGGUGUGACAUGAGGAUCACCCAUGUUGUCAUGCGGCCCUUAGGACCGGGUGGCGUGUCC
apparent Kd (MS2 coat protein [1]; [3]): 46.4 nM | apparent Kd (MS2 coat protein [1]; [4]): 47 nM

GCAUCCUAGUCGGCCGCCACUACAACAUGAGGAUCACCCAUGUGUGGGAGAUCCGUCCUACGAAGUAGGACCGGGACUAGGAUGC
apparent Kd (MS2 coat protein [1]; [5]): 272 nM | apparent Kd (MS2 coat protein [1]; [6]): 444 nM

ACAUGAGGAUCACCCAUGUGCAUGAUGAUCCGAGGACCGGUACGGCCGCCACUCGUCAUGAUGAUCUUUCAUGUUUGUCGCGCGC
apparent Kd (MS2 coat protein [1]; [5]): 329 nM | apparent Kd (MS2 coat protein [1]; [6]): 429 nM

GGCGCUGCGUCGGCCGCCACUAGUGGGUAAUGGGUGUACAUGAGGAUCACCCAUGUAUUUUGGCCUAGGACCGGGACGUGGCGCC
apparent Kd (MS2 coat protein [1]; [3]): 453 nM | apparent Kd (MS2 coat protein [1]; [4]): 503 nM

GGUUACUCUACGGCCGCCACUGUUAAAUAAUAAACCUGUACAUAAACAUGAGGAUCACCCAUGUACAGGACCGGGUAGUGUAACC
apparent Kd (MS2 coat protein [1]; [5]): 32.1 nM | apparent Kd (MS2 coat protein [1]; [6]): 16.1 nM

UUAUGCAGGUCGGCCGCCACUACACACAUGAGGAUCACCCAUGUAGUUACUGGGUGAAGUGGCAGUAGGACCGGGACCUGCAUAC
apparent Kd (MS2 coat protein [1]; [5]): 553 nM | apparent Kd (MS2 coat protein [1]; [6]): 316 nM

AUACAUGAGGAUCACCCAUGUGAUGGCCGGCGAGGACCGGUACGGCCGCCACUCGUGAUCCGUCCUGAGAGCAAAGCCCUCAGCA
apparent Kd (MS2 coat protein [1]; [5]): 124 nM | apparent Kd (MS2 coat protein [1]; [6]): 171 nM

CUCAUCCACGCGGCCGCCACUAUAUUGUGGUGCGUAUGUGUCGUAAUACAUGAGGAUCACCCAUGUAGGACCGGGCGUGGAUGAG
apparent Kd (MS2 coat protein [1]; [3]): 10.8 nM | apparent Kd (MS2 coat protein [1]; [4]): 20.4 nM

AUUGUGAAGUCGGCCGCCACUGCAUAGUUUAACCUCUUUUAACAUGAGGAUCACCCAUGUAAUGACAGGACCGGGACAAUAGUAA
apparent Kd (MS2 coat protein [1]; [5]): 51.5 nM | apparent Kd (MS2 coat protein [1]; [6]): 59.9 nM

AUCGUACCUGAUGAUACCAGCAUGUGCUCGUAACAUGAGGAUCACCCAUGUGAUCAGUGAUGCCCUUGGCAGCAUGAUCGGUGCA
apparent Kd (MS2 coat protein [2]; [7]): 169 nM | apparent Kd (MS2 coat protein [2]; [8]): 19.3 nM

UGUAACAUGAGGAUCACCCAUGUGAGUGAUACCAGAUUAGUAUUAGUCCCUUGGCAGCACGUUGGGCGAGUGUAUAGUCUAUGCG
apparent Kd (MS2 coat protein [2]; [7]): 147 nM | apparent Kd (MS2 coat protein [2]; [8]): 113 nM

AUUGGGUUAUCAGAUACCAGACUAUUCUAGACAUGAGGAUCACCCAUGUAUUGGGUUUUCGUCCCUUGGCAGCUGUUAAGUUUAA
apparent Kd (MS2 coat protein [2]; [7]): 167 nM | apparent Kd (MS2 coat protein [2]; [8]): 113 nM

AGUGUUAUAACUGAUACCAGACCUUUGCUUAUACAUGAGGAUCACCCAUGUAAAAUGGCGGUCCCUUGGCAGCAGAGAAUACGCA
apparent Kd (MS2 coat protein [2]; [7]): 68 nM | apparent Kd (MS2 coat protein [2]; [8]): 13.2 nM

AUACACCUCGUCCAGGCAAUCUUUAGUGAUACCAGCUAACUCCGUGGCCCUUGGCAGCACAUGAGGAUCACCCAUGUGCGACAUC
apparent Kd (MS2 coat protein [2]; [9]): 11.1 nM | apparent Kd (MS2 coat protein [2]; [10]): 11.8 nM

UUUUAAAGCAUGGCGUAUCGGAAAACCGAUACCAGUACAGAAAUGUACCCUUGGCAGCGGAAUUUUACAUGAGGAUCACCCAUGU
apparent Kd (MS2 coat protein [2]; [9]): 13.1 nM | apparent Kd (MS2 coat protein [2]; [10]): 43.4 nM

UGUAAAAUAACAGAUACCAGCGUGUUAUAAAACAUGAGGAUCACCCAUGUAGUGAUCAAGCGCCCUUGGCAGCUGGUAUUUUAUG
apparent Kd (MS2 coat protein [2]; [7]): 160 nM | apparent Kd (MS2 coat protein [2]; [8]): 129 nM

ACGAACGAUAGUGAUACCAGACGUACAUGAGGAUCACCCAUGUUGUAAACAUGGUUAAUAGUCCCUUGGCAGCACGAUAAGUUCG
apparent Kd (MS2 coat protein [2]; [9]): 575 nM | apparent Kd (MS2 coat protein [2]; [10]): 499 nM

AAAGAUACCAGAGAUACCAGCCAAAAUUAAAAUAAAACCUCACAUGAGGAUCACCCAUGUGGCCCUUGGCAGCUCCCUUGGCAGC
apparent Kd (MS2 coat protein [2]; [9]): 12.5 nM | apparent Kd (MS2 coat protein [2]; [10]): 53.7 nM

AGACAUGAGGAUCACCCAUGUAGUACGGAUACCAGAUCCAGAUUUAUCCCUUGGCAGCUGUGGUACAGCGUUGCAACGCUCCUAG
apparent Kd (MS2 coat protein [2]; [9]): 17.5 nM | apparent Kd (MS2 coat protein [2]; [10]): 17.5 nM

UAUUUUGGGCGCGAGCCCGGGAUAAUUGAUACCAGUGAAGAAGAGCGCCCUUGGCAGCGAAUCCUAACAUGAGGAUCACCCAUGU
apparent Kd (MS2 coat protein [2]; [7]): 47.5 nM | apparent Kd (MS2 coat protein [2]; [8]): 60 nM

ACGACGCAUAGUGAUACCAGUAGAACAUGAGGAUCACCCAUGUCUGUGACGCACCACCUCUGCCCUUGGCAGCACUAUGCGUCAG
apparent Kd (MS2 coat protein [2]; [7]): 22.7 nM | apparent Kd (MS2 coat protein [2]; [8]): 22.9 nM

UUACAUGAGGAUCACCCAUGUCAUAACGAUACCAGAUAGUUAAUGAUCCCUUGGCAGCGUAAUACCUAGACAUUUAAGUCAUAGG
apparent Kd (MS2 coat protein [2]; [7]): 56.2 nM | apparent Kd (MS2 coat protein [2]; [8]): 19.6 nM

UACAUGAGGAUCACCCAUGUAUGAAUAGAUACCAGCGAAAAUAAGCGCCCUUGGCAGCUAGUGAAUAAAGGGUGGGUAAAAUAAU
apparent Kd (MS2 coat protein [2]; [9]): 9.18 nM | apparent Kd (MS2 coat protein [2]; [10]): 19.9 nM

AGUACUCGAACGGAUACCAGCCGGACAUGAGGAUCACCCAUGUCCUACCAUGUUUCGGUUGGCCCUUGGCAGCCGUUCGUGUACA
apparent Kd (MS2 coat protein [2]; [7]): 425 nM | apparent Kd (MS2 coat protein [2]; [8]): 30.4 nM

UUUGCACAUGAGGAUCACCCAUGUACAGAUACCAGCCUCAUCUACGGCCCUUGGCAGCUGAGACAAUGGUGACAUGAUGGGCUUU
apparent Kd (MS2 coat protein [2]; [9]): 12.1 nM | apparent Kd (MS2 coat protein [2]; [10]): 32.6 nM

UUAAGAGGCUAUCAAAUUUGAUUUUGUGAUACCAGAAUAAUUUUAUUCCCUUGGCAGCAUGACAUGAGGAUCACCCAUGUGUCUU
apparent Kd (MS2 coat protein [2]; [7]): 35.4 nM | apparent Kd (MS2 coat protein [2]; [8]): 30.2 nM

UGGUUUGUGAUGGAUACCAGCAGAGAAAACGUUUAUCCUAACAUGAGGAUCACCCAUGUAUGCCCUUGGCAGCUGUUGUGGGCUG
apparent Kd (MS2 coat protein [2]; [9]): 36 nM | apparent Kd (MS2 coat protein [2]; [10]): 38.9 nM

UGUUUGGUGCGCGAGUGUUGGAUGAUUGAUACCAGUGAAGAAGAGCGCCCUUGGCAGCGAAUCCUAACAUGAGGAUCACCCAUGU
apparent Kd (MS2 coat protein [2]; [7]): 50.8 nM | apparent Kd (MS2 coat protein [2]; [8]): 67.6 nM
